# Measured values of several laboratories.
# Each line is one published result; the experiments were not run side by side.
# Cell line: BEAS-2B
# Read-out: cell growth or viability
# Method: MTT
SMILES,conditions,IC50
Cc1cc(C)n(Cn2ccnc2)n1,24 h,339 µM
C/C(=N\C(=S)/N=C(\C)c1c(O)c2ccccc2oc1=O)c1c(O)c2ccccc2oc1=O,48 h,9.01 µM
OC1CCN(c2ccc(/C=N/NC(=S)NCCc3ccccc3)cc2)CC1,24 h,15 µM
COc1cccc2c1C(=O)c1c(O)c3c(c(O)c1C2=O)C[C@@](O)(C(=O)CO)C[C@@H]3O[C@H]1C[C@H](N)[C@H](O)[C@H](C)O1,24 h,> 100 µM
OC1CCN(c2ccc(/C=N/NC(=S)NCc3ccccc3)cc2)CC1,24 h,12.6 µM
Cc1cc(Cn2ccnc2)nn1C,24 h,> 800 µM
CC(=O)c1c(O)c2ccccc2oc1=O,48 h,28.9 µM
OC1CCN(c2ccc(/C=N/NC(=S)Nc3cccc(Cl)c3Cl)cc2)CC1,24 h,16.9 µM
Cc1cc(C)n(Cn2cnc3ccccc32)n1,24 h,739 µM
C/C(=N\C(=O)/N=C(\C)c1c(O)c2ccccc2oc1=O)c1c(O)c2ccccc2oc1=O,48 h,21.9 µM
OC1CCN(c2ccc(/C=N/NC(=S)NC3CCCCC3)cc2)CC1,24 h,14.5 µM
C/C(=N\NC(=O)/N=C(\C)c1c(O)c2ccccc2oc1=O)c1c(O)c2ccccc2oc1=O,48 h,50.3 µM
CCOC(=O)c1cc(C)n(Cn2cnc3ccccc32)n1,24 h,422 µM
C[C@H]1[C@H](C)CC[C@]2(C(=O)O)CC[C@]3(C)C(=CC[C@@H]4[C@@]5(C)CC[C@H](O)C(C)(C)[C@@H]5CC[C@]43C)[C@H]12,24 h,16 µM
